Assay outcomes as filed in PubChem.
The list is not random: actives were taken first. Their share in the collection is about 1.8%.
Apaf1 inhib = inhibitors of human Apaf-1 apoptosome, primary screen, biochemical, DEVD-Rh110 fluorescence, uHTS; Apoptotic protease-activating factor 1 (Homo sapiens), O14727; hit rate 0.71% among 330,000; reconstituted apoptosome caspase-3 activity; inhibition, % at 20 µM; active = inhibition of at least 40% at 20 µM;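 also: plate controls were DMSO wells for no effect and DEVD-CHO caspase inhibitor wells for full effect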
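System: Apoptosome proteins | Medium: Hepes pH 7.5 with detergent and BSA | Also added: Cytochrome c trigger plus (Z-DEVD)2-Rh110 caspase-3 substrate | Incubation: 30 min compound preincubation, 50 min activation, room temperature | Detection: Rhodamine 110 fluorescence at Ex 480/Em 540 nm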
EBNA-1 inhibitor = EBNA-1 DNA-binding inhibitors, primary screen, biochemical, fluorescence polarization | hit rate 0.34% among 300,000 | AID 1950, 2009 | inhibition, % at 14.8 µM; in the data active = inhibition above about 28%
ZTA DNA inh = blocks Epstein-Barr virus ZTA, an EBNA-1 counter-screen. inhibition, % at 11 µM. AID 2234. ZTA-DNA binding, fluorescence polarization. hit rate 0.15% among 320,000; in the data active = inhibition above about 33%
GSTO1 counter = inhibitors of recombinant GSTO1, primary screen, counter-screen for RBBP9 inhibitor project, biochemical, fluorescence polarization; Glutathione S-transferase omega-1 (Homo sapiens), P78417; activity-based probe fluorescence polarization; inhibition, % at 5.96 µM; hit rate 1.1% among 300,000;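 active = inhibition above the campaign mean inhibition plus 3 SD, cut at about 35% in these data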;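 also: 0% = GSTO1-1 with DMSO and 100% = wells lacking GSTO1-1 enzyme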
procasp3 activ = activators of human procaspase-3 D3A mutant, primary screen, biochemical, absorbance, PC-3 D3A mutant, single concentration; Caspase-3 (Homo sapiens), P42574; hit rate 0.11% among 330,000; activation, % at 8.5 µM; recombinant procaspase-3 D3A, Ac-DEVD-pNA absorbance 405 nm; AID 463141, 2010;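 active = activation above the mean of all tested compounds plus 3 SD, cut at about 21% in these data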;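 also: 0% = DMSO alone and 100% = DMSO wells spiked with extra 5 µM PC-3 D3A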
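Test system: Procaspase-3 D3A mutant; medium: Zinc-free HEPES/NaCl buffer with 0.01% Triton X-100 at pH 7.4; reagent: DEVD-pNA substrate; doses: one concentration, 8.5 µM nominal, 0.8% DMSO; times: 1 h preincubation plus 2 h reaction at 25 °C; signal: Epi-absorbance at 405 nm of released p-nitroaniline, 0 and 120 min; replicates: singlicate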
proCasp7 act = procaspase-7 activators, primary screen, counter-screen for procaspase-3 activator project, biochemical, absorbance, HTS, human; AID 463210, 2010; hit rate 0.093% among 330,000; Caspase-7 (Homo sapiens), P55210; activation, % at 8.5 µM; recombinant procaspase-7, Ac-DEVD-pNA absorbance 405 nm; D23A/D198A/D206A triple mutant, cannot self-cleave; scale: DMSO 0, 5 µM enzyme 100;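 active = percent activation above the screen-wide mean plus 3 SD, cut at about 25% in these data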
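Replicates: singlicate. Assay system: Procaspase-7 triple mutant (PC-7 D3A). Signal: 405 nm absorbance of p-nitroaniline. Times: 1 h preincubation, 2 h reaction. Buffer or medium: Zinc-free HEPES pH 7.4 with 300 mM NaCl, 0.01% Triton X-100. Also added: DEVD-pNA substrate. Benchmarks: DMSO wells as 0%, DMSO with 5 µM added PC-7 as 100%.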
GSTO1 confirm = GSTO1 inhibitor hit confirmation, counter-screen for RBBP9 inhibitor project, biochemical, fluorescence polarization, triplicate; inhibition, % at 5.96 µM; AID 2176, 2009; recombinant GSTO1, probe fluorescence polarization; shares compounds with GSTO1 counter; hit rate 54% among 2,400;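 active = inhibition above the primary screen's cutoff, its mean inhibition plus 3 SD, cut at about 35% in these data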;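 also: loss of polarization as inhibitors block binding of rhodamine sulfonate ester activity probe; 0% = GSTO1 with DMSO and 100% = wells lacking GSTO1 enzyme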
Numbers without * were called inactive.

Screening CC(=O)c1cnc(N(C)C)s1 returned Apaf1 inhib -2, EBNA-1 inhibitor 5, ZTA DNA inh -17, GSTO1 counter -3, procasp3 activ -4 and proCasp7 act 10.
`CCOc1ccc2nc(N3CCOCC3)nc(C)c2c1` gave Apaf1 inhib 0, EBNA-1 inhibitor 3, ZTA DNA inh 15, GSTO1 counter 4, procasp3 activ -1 and proCasp7 act 6.
CCn1c(C)nc2cc(C(=O)N/N=C/c3cccc(O)c3O)ccc21 was read as Apaf1 inhib -5, EBNA-1 inhibitor 0, ZTA DNA inh -16, GSTO1 counter 45*, procasp3 activ 2, proCasp7 act -10 and GSTO1 confirm 5.
Screening CCCCn1c(NS(=O)(=O)c2ccccc2)c(S(=O)(=O)c2ccc(C)cc2)c2nc3ccccc3nc21 returned EBNA-1 inhibitor 18, ZTA DNA inh 16, GSTO1 counter 92*, procasp3 activ 5, proCasp7 act -13 and GSTO1 confirm 83*.
For CCN(CCCNS(=O)(=O)c1ccc2c(c1)oc(=O)n2C)c1cccc(C)c1 the results were Apaf1 inhib 6, EBNA-1 inhibitor 9, ZTA DNA inh -5, GSTO1 counter 38*, procasp3 activ 10, proCasp7 act -2 and GSTO1 confirm 36*.
For CC1=NN(c2ccc(C)c(C)c2)C(=O)C1C(c1cccc(O)c1)C1C(=O)N(c2ccc(C)c(C)c2)N=C1C (configuration not stated) the results were Apaf1 inhib 87*, EBNA-1 inhibitor -29, ZTA DNA inh 9, GSTO1 counter 51*, procasp3 activ 4, proCasp7 act -8 and GSTO1 confirm 32.
`Cc1ccc(SCc2[nH]nc3c2C2(CCSCC2)C(C#N)=C(N)O3)cc1` gave Apaf1 inhib 2, EBNA-1 inhibitor -2, ZTA DNA inh -10, GSTO1 counter 34, procasp3 activ -5 and proCasp7 act -3.
S=C(NCCc1c[nH]c2ccccc12)NC1CCCCC1 was read as Apaf1 inhib 9, EBNA-1 inhibitor -9, ZTA DNA inh -4, GSTO1 counter 51*, procasp3 activ 3, proCasp7 act -1 and GSTO1 confirm 5.
`Cc1c(NC(=O)CN2CCN(C(c3ccccc3)c3ccccc3)CC2)c(=O)n(-c2ccccc2)n1C` gave Apaf1 inhib 8, EBNA-1 inhibitor 2, ZTA DNA inh 3, GSTO1 counter -3, procasp3 activ -1 and proCasp7 act 7.
`COc1cc(-n2c(=O)c3ccccc3n(Cc3cccc(C)c3)c2=O)cc(OC)c1OC` gave Apaf1 inhib 2, EBNA-1 inhibitor -7, ZTA DNA inh 6, GSTO1 counter -13, procasp3 activ 2 and proCasp7 act -2.
CCC(NC(=O)CCc1ccccc1)c1ccccc1 (configuration not stated) was read as Apaf1 inhib 1, EBNA-1 inhibitor 6, ZTA DNA inh -20, GSTO1 counter 9, procasp3 activ 0 and proCasp7 act -3.
`CS(=O)(=O)c1ccc2c(c1)sc1nc(=O)c(/C=C3/C=CC(=O)C(O)=C3)c(N)n12` gave Apaf1 inhib -23, EBNA-1 inhibitor 10, ZTA DNA inh 0, GSTO1 counter 44*, procasp3 activ -8, proCasp7 act 5 and GSTO1 confirm 32.
Screening O=C(CN1CCOCC1)N/N=C/c1c(O)ccc2ccccc12 returned Apaf1 inhib -3, EBNA-1 inhibitor -12, ZTA DNA inh -9, GSTO1 counter 38*, procasp3 activ -8, proCasp7 act -19 and GSTO1 confirm 4.
